Where two headings read alike, the source gives them in different places. One block for each compound: values may come before it.
Assays:
MdIPMS1 [1] = target: T1, MdIPMS1 (Malus domestica, UniProt A0A498I0D3); assay: DTNB endpoint assay, feedback inhibition; assay type: biochemical; details: 10 mM α-ketoisovalerate; threonine range 0 to 10 mM
T1 sequence (A0A498I0D3 59-236): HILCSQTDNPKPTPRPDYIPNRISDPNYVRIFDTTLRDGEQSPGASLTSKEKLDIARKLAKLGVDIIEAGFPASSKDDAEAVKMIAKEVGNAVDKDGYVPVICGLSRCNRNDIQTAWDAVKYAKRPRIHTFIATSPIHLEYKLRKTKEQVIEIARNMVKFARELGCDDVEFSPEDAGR
T1 sequence (A0A498I0D3 250-642): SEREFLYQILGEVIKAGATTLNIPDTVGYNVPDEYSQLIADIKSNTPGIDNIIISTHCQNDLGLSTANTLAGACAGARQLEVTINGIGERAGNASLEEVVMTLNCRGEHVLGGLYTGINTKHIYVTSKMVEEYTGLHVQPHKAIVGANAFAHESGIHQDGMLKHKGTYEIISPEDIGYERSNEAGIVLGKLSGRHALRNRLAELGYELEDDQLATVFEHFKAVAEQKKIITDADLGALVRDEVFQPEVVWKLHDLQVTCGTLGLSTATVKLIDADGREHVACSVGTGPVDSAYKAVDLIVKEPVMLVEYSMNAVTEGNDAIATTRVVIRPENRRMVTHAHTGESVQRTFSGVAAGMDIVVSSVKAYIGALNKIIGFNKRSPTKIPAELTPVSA

MdIPMS2 [2] = target: T2, MdIPMS2 (Malus domestica, UniProt A0A498KQL4); assay: DTNB endpoint assay, feedback inhibition; assay type: biochemical; details: 10 mM α-ketoisovalerate; threonine range 0 to 10 mM
T2 sequence (A0A498KQL4 64-634): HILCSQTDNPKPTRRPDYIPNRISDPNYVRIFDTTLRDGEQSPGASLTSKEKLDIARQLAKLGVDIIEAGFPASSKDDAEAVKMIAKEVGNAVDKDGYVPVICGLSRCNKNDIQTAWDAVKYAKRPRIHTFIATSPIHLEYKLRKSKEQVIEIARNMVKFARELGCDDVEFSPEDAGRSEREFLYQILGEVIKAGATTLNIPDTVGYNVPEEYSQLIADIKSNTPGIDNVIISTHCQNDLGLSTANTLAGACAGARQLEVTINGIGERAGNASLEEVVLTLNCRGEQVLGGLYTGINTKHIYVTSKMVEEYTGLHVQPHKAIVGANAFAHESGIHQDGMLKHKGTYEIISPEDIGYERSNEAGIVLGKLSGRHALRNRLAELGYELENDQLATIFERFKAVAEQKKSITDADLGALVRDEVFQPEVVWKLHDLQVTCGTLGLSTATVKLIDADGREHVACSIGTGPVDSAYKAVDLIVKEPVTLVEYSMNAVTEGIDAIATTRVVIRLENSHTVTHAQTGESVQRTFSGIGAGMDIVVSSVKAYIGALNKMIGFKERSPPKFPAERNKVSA

MdCMS_1 = assay: DTNB endpoint assay, Lineweaver-Burk; assay type: biochemical, Malus domestica; details: read-out: Km ± SE
In short: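 Recombinant apple enzyme expressed in E. coli BL21 (ORF with or without putative chloroplast transit peptide) and purified. Activity measured by DTNB (Ellman's reagent) endpoint assay. Acetyl-CoA was varied with pyruvate held saturating at 10 mM. Absorbance was corrected against an identical mixture lacking α-ketoacid. Km was obtained by regression of Lineweaver–Burk plots, with two to three replications per regression.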

MdIPMS1 [3] = target: T1, MdIPMS1; assay: DTNB endpoint assay, feedback inhibition; assay type: biochemical; details: read-out: % inhibition at 0.05 mM
MdIPMS2 [4] = target: T2, MdIPMS2; assay: DTNB endpoint assay, feedback inhibition; assay type: biochemical; details: read-out: % inhibition at 0.05 mM

Km (MdCMS_1; co-substrate acetyl-CoA): 3560 µM
Structure (SMILES): CCC(=O)C(=O)O [α-Ketobutyrate]

inhibition at 50 µM (MdIPMS1 [3]): 40%
inhibition at 50 µM (MdIPMS2 [4]): 70%
Structure (SMILES): CC(C)C[C@H](N)C(=O)O [leucine]

Continued, compound first:

Structure (SMILES): C[C@@H](O)[C@H](N)C(=O)O [threonine]
% inhibition (MdIPMS1 [1]): both MdIPMS proteins were inhibited by elevated levels of threonine
% inhibition (MdIPMS2 [2]): both MdIPMS proteins were inhibited by elevated levels of threonine

Structure (SMILES): CC(=O)SCCNC(=O)CCNC(=O)[C@H](O)C(C)(C)COP(=O)(O)OP(=O)(O)OC[C@H]1O[C@@H](n2cnc3c(N)ncnc32)[C@H](O)[C@@H]1OP(=O)(O)O [Acetyl-CoA]
Km (MdCMS_1; saturating (10 mM) pyruvate): 6.6 ± 0.9 µM

Structure (SMILES): CC(=O)C(=O)O [Pyruvate]
Km (MdCMS_1; co-substrate acetyl-CoA): 2450 µM

From paper PMC7826400 (Proceedings of the National Academy of Sciences of the …, 2021)
